The results in this text go back to PMC11112715 (ACS Omega, 2024).

Structures are written as SMILES. Where two headings read alike, the source gives them in different places.

As a reminder, the IC50 is the point on the concentration scale where inhibition reaches its midpoint.

Experiment [1] deals with NIH3T3 mouse fibroblast cells. Kind of experiment: MTT cell viability assay in NIH3T3 normal fibroblasts. It is filed as cell-based. The conditions noted are these: read-out: IC50 NIH3T3 normal mouse fibroblasts. Put shortly: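 NIH3T3 fibroblasts from ATCC, kept in DMEM with 10% FBS at 37 °C, 5% CO2. Seeded at 5 × 10³ cells/well in triplicate and exposed to a range of test compound concentrations for 48 h; DMSO diluted in medium at matching levels set 100% viability. MTT in medium for 4 h, formazan dissolved in 1:1 methanol/DMSO, A560 read minus 670 nm background.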

The subject of experiment [2] is SCC-9 cells (human tongue oral squamous cell carcinoma). Kind of experiment: MTT cell viability assay in SCC-9 cells. Type of experiment: cell-based. The conditions noted are these: for IC50: read-out: IC50 SSC9 oral squamous cell carcinoma; for Selectivity index (S.I.): IC50 in NIH3T3 / IC50 in SCC-9. The essentials: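 SCC-9 tongue OSCC cells from ATCC, grown in 1:1 DMEM/F12 with 10% FBS and 400 ng/mL hydrocortisone, 37 °C, 5% CO2. Plated at 5 × 10³ cells/well in triplicate, 48 h with graded test compound doses against matched DMSO (100% viability). MTT for 4 h, formazan in methanol/DMSO 1:1, absorbance 560 nm minus 670 nm. S.I. = IC50 NIH3T3 / IC50 SCC-9.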
On the technique in general: Tetrazolium assays rely on reduction of a dye to a coloured formazan, in cell work by metabolically active cells.

The test system of the next experiment is SCC-9 cells. Kind of experiment: Cell cycle progression and cell death, propidium iodide flow cytometry. It is filed as cell-based, human. Particulars: 48 h, compared to negative control. Background: Flow cytometry measures light scatter and fluorescence of single cells or particles in a stream.

Take `O=C1C=C(OCC#C[Se]c2ccccc2)C(=O)c2ccccc21` [Compound 9a, 2-((3-(Phenylselanyl)prop-2-yn-1-yl)oxy)naphthalene-1,4-dione]: the IC50 in experiment [1] (Mus musculus, NIH3T3, 48 h) amounted to 83.6 µM; in experiment [2] (Homo sapiens, SCC-9, 48 h) it was 31.9 µM. Besides, in experiment [2], the “Selectivity index (S.I.)” value amounted to 2.62.
`Cc1ccc([Se]C#CCOC2=CC(=O)c3ccccc3C2=O)cc1` [Compound 9b, 2-((3-(p-Tolylselanyl)prop-2-yn-1-yl)oxy)naphthalene-1,4-dione]: the IC50 in experiment [1] (Mus musculus, NIH3T3, 48 h) was 8.93 µM; in experiment [2] (Homo sapiens, SCC-9, 48 h), 17.1 µM. For the same compound, the “Selectivity index (S.I.)” value in experiment [2] is listed as 0.52.
For `COc1ccc([Se]C#CCOC2=CC(=O)c3ccccc3C2=O)cc1` [Compound 9c, 2-((3-((4-Methoxyphenyl)selanyl)prop-2-yn-1-yl)oxy)naphthalene-1,4-dione], the IC50 amounted to 27.2 µM in experiment [1] (Mus musculus, NIH3T3, 48 h) and 24.8 µM in experiment [2] (Homo sapiens, SCC-9, 48 h). Moreover, the “Selectivity index (S.I.)” value in experiment [2] is given as 1.10. Besides, the “Effect on proportion of cells in G0/G1 phase” value (shortened to “Effect on proportion of cells”) in the experiment with SCC-9 cells was “increased numbers of cells in the G0/G1 phase”.
In the case of `O=C1C=C(OCC#C[Se]c2ccc(F)cc2)C(=O)c2ccccc21` [Compound 9d, 2-((3-((4-Fluorophenyl)selanyl)prop-2-yn-1-yl)oxy)naphthalene-1,4-dione], the IC50 was found to be 24.2 µM in experiment [1] (Mus musculus, NIH3T3, 48 h) and 23.5 µM in experiment [2] (Homo sapiens, SCC-9, 48 h). For the same compound, the “Selectivity index (S.I.)” value in experiment [2] stood at 1.03.
Regarding `O=C1C=C(OCC#C[Se]c2ccc(Cl)cc2)C(=O)c2ccccc21` [Compound 9e, 2-((3-((4-Chlorophenyl)selanyl)prop-2-yn-1-yl)oxy)naphthalene-1,4-dione], the concentration for half-maximal inhibition (IC50) in experiment [2] (Homo sapiens, SCC-9, 48 h) was found to be 65.4 µM.
With `O=C1C=C(OCC#C[Se]c2ccc(C(F)(F)F)cc2)C(=O)c2ccccc21` [Compound 9f, 2-((3-((4-(Trifluoromethyl)phenyl)selanyl)prop-2-yn-1-yl)oxy)naphthalene-1,4-dione], the IC50 in experiment [1] (Mus musculus, NIH3T3, 48 h) turned out to be 56.5 µM. Besides, in experiment [2] (Homo sapiens, SCC-9, 48 h), the IC50 amounted to 31.7 µM. Also, in experiment [2], the “Selectivity index (S.I.)” value turned out to be 1.78. In the experiment with SCC-9 cells, the “Effect on DNA fragmentation” value was “increased DNA fragmentation”, the “Effect on cells in G2/M phases” value was “marked reduction of cells in the G2/M phases” and the “Effect on proportion of cells” value is reported as “increased numbers of cells in the G0/G1 phase”.
Regarding `O=C1C=C(OCC#C[Se]c2ccc3ccccc3c2)C(=O)c2ccccc21` [Compound 9g, 2-((3-(Naphthalen-2-ylselanyl)prop-2-yn-1-yl)oxy)naphthalene-1,4-Dione], in experiment [2] (Homo sapiens, SCC-9, 48 h), the IC50 was 68.2 µM.
Still for that read-out and setting: the same measure for `Cc1cc(C)c([Se]C#CCOC2=CC(=O)c3ccccc3C2=O)c(C)c1` [Compound 9h, 2-((3-(Mesitylselanyl)prop-2-yn-1-yl)oxy)naphthalene-1,4-dione]: 49 µM; for `CCCC[Se]C#CCOC1=CC(=O)c2ccccc2C1=O` [Compound 9i, 2-((3-(Butylselanyl)prop-2-yn-1-yl)oxy)naphthalene-1,4-dione]: 37.4 µM.
For the compound `O=C1C=C(OCC#C[Te]c2ccccc2)C(=O)c2ccccc21` [Compound 10a, 2-((3-(Phenyltellanyl)prop-2-yn-1-yl)oxy)naphthalene-1,4-dione], the IC50 in experiment [1] (Mus musculus, NIH3T3, 48 h) worked out at 5.83 µM. Also, the IC50 in experiment [2] (Homo sapiens, SCC-9, 48 h) was 1.65 µM. In addition, the “Selectivity index (S.I.)” value in experiment [2] turned out to be 3.53. In addition, in the experiment with SCC-9 cells, the “Effect on DNA fragmentation” value was “increased DNA fragmentation”, the “Effect on cells in G2/M phases” value is “no apparent alteration in the percentage of cells in the G2/M phases” and the “Effect on proportion of cells” value was “significantly decreased the proportion of cells in the G0/G1 phase”.
As for `Cc1ccc([Te]C#CCOC2=CC(=O)c3ccccc3C2=O)cc1` [Compound 10b, 2-((3-(p-Tolyltellanyl)prop-2-yn-1-yl)oxy)naphthalene-1,4-dione], the IC50 in experiment [1] (Mus musculus, NIH3T3, 48 h) came out at 2.27 µM. Moreover, the IC50 in experiment [2] (Homo sapiens, SCC-9, 48 h) came out at 4 µM. Besides, in experiment [2], the “Selectivity index (S.I.)” value is reported as 0.57. Moreover, in the experiment on SCC-9 cells, the “Effect on DNA fragmentation” value was “increased DNA fragmentation”, the “Effect on cells in G2/M phases” value was “no apparent alteration in the percentage of cells in the G2/M phases” and the “Effect on proportion of cells” value is on record as “significantly decreased the proportion of cells in the G0/G1 phase”.
Consider `O=C1C=C(OCC#C[Te]c2ccc(Cl)cc2)C(=O)c2ccccc21` [Compound 10c, 2-((3-((4-Chlorophenyl)tellanyl)prop-2-yn-1-yl)oxy)naphthalene-1,4-dione], for which the IC50 in experiment [1] (Mus musculus, NIH3T3, 48 h) came to 4.9 µM. The IC50 in experiment [2] (Homo sapiens, SCC-9, 48 h) amounted to 2.89 µM. Further, the “Selectivity index (S.I.)” value in experiment [2] was 1.70. Besides, in the experiment on SCC-9 cells, the “Effect on DNA fragmentation” value is on record as “increased DNA fragmentation” and the “Effect on cells in G2/M phases” value was “marked reduction of cells in the G2/M phases”.
Take `C#CCOC1=C(Sc2ccccc2)C(=O)c2ccccc2C1=O` [Compound 11, 2-(Phenylthio)-3-(prop-2-yn-1-yloxy)naphthalene-1,4-dione]: in experiment [2] (Homo sapiens, SCC-9, 48 h), the IC50 worked out at 62.3 µM.
`N.N.O=C([O-])C1(C(=O)[O-])CCC1.[Pt+2]` [carboplatin, reference compound]: the IC50 in experiment [1] (MTT, 48 h treatment) was 156 µM; in experiment [2] (MTT, 48 h treatment), 572 µM. In addition, the “Selectivity index (S.I.)” value in experiment [2] was 0.27.
Consider `COc1cccc2c1C(=O)c1c(O)c3c(c(O)c1C2=O)C[C@@](O)(C(=O)CO)C[C@@H]3O[C@H]1C[C@H](N)[C@H](O)[C@H](C)O1` [doxorubicin, reference compound], for which the IC50 worked out at 1.66 µM in experiment [1] (Mus musculus, NIH3T3, 48 h) and 2.71 µM in experiment [2] (Homo sapiens, SCC-9, 48 h). For the same compound, in experiment [2], the “Selectivity index (S.I.)” value is 0.61.
